Results reported in ChEMBL document CHEMBL1828575, “Design, synthesis and antiproliferative activities of biarylolefins based on polyhydroxylated and carbohydrate scaffolds” (Eur J Med Chem, 2011).
The source made the active and inactive calls. The rule behind the calls is not given here.

What was measured:
[1] = Cytotoxicity against human NCI60 cells assessed as cellular growth at 10 uM after 48 hrs by SRB assay relative to untreated control; format: functional
In short: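 NCI-60 panel lines grown in RPMI 1640 with 5% FBS and 2 mM L-glutamine. Plated at 5000–40,000 cells/well and preincubated 24 h at 37 °C, 5% CO₂, with time-zero plates fixed in TCA. Compounds, dissolved in DMSO and diluted in medium, were applied for 48 h. Cells were TCA-fixed (10% final for adherent, 16% for suspension) and stained with 0.4% SRB in 1% acetic acid. Dye was solubilised in 10 mM Tris base and read at 515 nm; growth was expressed as a percentage of untreated control.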

Ovis aries = species: Ovis aries; test: Inhibition of sheep brain tubulin polymerization at 10 uM
In short: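 Microtubule protein from sheep brain, purified by two assembly/disassembly cycles (37 °C/0 °C), in 100 mM MES pH 6.6, 1 mM EGTA, 0.5 mM MgCl₂. Compounds in DMSO were tested at a single concentration, with incubation at 37 °C for 10 min and then 0 °C for 5 min before measuring assembly rate, following a modified Guénard protocol.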

PC-3 [2] = test: Cytotoxicity against human PC3 cells at 10^-6 M after 72 hrs by MTS assay; format: functional; conditions: PC-3, 72 h, read-out: GI
In short: (§1)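 Preliminary screen at 10^-5 and 10^-6 M. Cells were grown in RPMI with 10% fetal calf serum plus penicillin, streptomycin and fungizone under 5% CO₂, plated in 96-well plates, and dosed 24 h later from DMSO stocks (1% DMSO final, same in controls). After 72 h, MTS was added for 3 h at 37 °C and absorbance read at 490 nm. Inhibition was calculated as (1 − OD treated/OD control) × 100, in triplicate.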

SF-268 [3] = test: Cytotoxicity against human SF268 cells at 10^-6 M after 72 hrs by MTS assay; format: functional; conditions: SF-268, 72 h, read-out: GI; in short: as §1
SK-OV-3 [4] = test: Cytotoxicity against human SKOV3 cells at 10^-6 M after 72 hrs by MTS assay; format: functional; conditions: SK-OV-3, 72 h, read-out: GI; in short: as §1
OVCAR-8 [5] = test: Cytotoxicity against human OVCAR8 cells at 10^-6 M after 72 hrs by MTS assay; format: functional; conditions: OVCAR-8, 72 h, read-out: GI; in short: as §1
MIA PaCa-2 [6] = test: Cytotoxicity against human MIAPaCa2 cells at 10^-6 M after 72 hrs by MTS assay; format: functional; conditions: MIA PaCa-2, 72 h, read-out: GI
HL-60 [7] = test: Cytotoxicity against human HL60 cells at 10^-6 M after 72 hrs by MTS assay; format: functional; conditions: HL-60, 72 h, read-out: GI
In short: (§2)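 Cells grown in RPMI with 10% fetal calf serum, penicillin, streptomycin and fungizone under 5% CO₂. Plated in 96-well plates and dosed 24 h later with compound in DMSO (1% final DMSO; controls got DMSO alone). After 72 h, MTS was added for 3 h at 37 °C and A490 read. Inhibition = (1 − OD treated/OD control) × 100, in triplicate.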

[8] = Cytotoxicity against human HL60R cells at 10^-6 M after 72 hrs by MTS assay; format: functional; conditions: read-out: GI; in short: as §2
K562 [9] = test: Cytotoxicity against human K562 cells at 10^-6 M after 72 hrs by MTS assay; format: functional; conditions: K562, 72 h, read-out: GI; in short: as §2
HCT-116 [10] = test: Cytotoxicity against human HCT116 cells at 10^-5 M after 72 hrs by MTS assay; format: functional; conditions: HCT-116, 72 h, read-out: GI; in short: as §2
HT-29 [11] = test: Cytotoxicity against human HT-29 cells at 10^-5 M after 72 hrs by MTS assay; format: functional; conditions: HT-29, 72 h, read-out: GI; in short: as §2
HCT-15 [12] = test: Cytotoxicity against human HCT15 cells at 10^-5 M after 72 hrs by MTS assay; format: functional; conditions: HCT-15, 72 h, read-out: GI; in short: as §2
MCF7 [13] = test: Cytotoxicity against human MCF7 cells at 10^-5 M after 72 hrs by MTS assay; format: functional; conditions: MCF7, 72 h, read-out: GI
[14] = Cytotoxicity against human MDA231 cells at 10^-5 M after 72 hrs by MTS assay; format: functional; conditions: MDA-MB-231, 72 h, read-out: GI; in short: as §1
A549 [15] = test: Cytotoxicity against human A549 cells at 10^-5 M after 72 hrs by MTS assay; format: functional; conditions: A549, 72 h, read-out: GI; in short: as §2
PC-3 [16] = test: Cytotoxicity against human PC3 cells at 10^-5 M after 72 hrs by MTS assay; format: functional; conditions: PC-3, 72 h, read-out: GI; in short: as §1
SF-268 [17] = test: Cytotoxicity against human SF268 cells at 10^-5 M after 72 hrs by MTS assay; format: functional; conditions: SF-268, 72 h, read-out: GI; in short: as §1
SK-OV-3 [18] = test: Cytotoxicity against human SKOV3 cells at 10^-5 M after 72 hrs by MTS assay; format: functional; conditions: SK-OV-3, 72 h, read-out: GI; in short: as §1
OVCAR-8 [19] = test: Cytotoxicity against human OVCAR8 cells at 10^-5 M after 72 hrs by MTS assay; format: functional; conditions: OVCAR-8, 72 h, read-out: GI; in short: as §1
MIA PaCa-2 [20] = test: Cytotoxicity against human MIAPaCa2 cells at 10^-5 M after 72 hrs by MTS assay; format: functional; conditions: MIA PaCa-2, 72 h, read-out: GI
HL-60 [21] = test: Cytotoxicity against human HL60 cells at 10^-5 M after 72 hrs by MTS assay; format: functional; conditions: HL-60, 72 h, read-out: GI; in short: as §2
[22] = Cytotoxicity against human HL60R cells at 10^-5 M after 72 hrs by MTS assay; format: functional, HL-60; conditions: read-out: GI; in short: as §2
K562 [23] = test: Cytotoxicity against human K562 cells at 10^-5 M after 72 hrs by MTS assay; format: functional; conditions: K562, 72 h, read-out: GI; in short: as §2
HCT-116 [24] = test: Cytotoxicity against human HCT116 cells at 10^-6 M after 72 hrs by MTS assay; format: functional; conditions: HCT-116, 72 h, read-out: GI; in short: as §2
HT-29 [25] = test: Cytotoxicity against human HT-29 cells at 10^-6 M after 72 hrs by MTS assay; format: functional; conditions: HT-29, 72 h, read-out: GI; in short: as §2
HCT-15 [26] = test: Cytotoxicity against human HCT15 cells at 10^-6 M after 72 hrs by MTS assay; format: functional; conditions: HCT-15, 72 h, read-out: GI; in short: as §2
MCF7 [27] = test: Cytotoxicity against human MCF7 cells at 10^-6 M after 72 hrs by MTS assay; format: functional; conditions: MCF7, 72 h, read-out: GI
[28] = Cytotoxicity against human MDA231 cells at 10^-6 M after 72 hrs by MTS assay; format: functional; conditions: MDA-MB-231, 72 h, read-out: GI; in short: as §1
A549 [29] = test: Cytotoxicity against human A549 cells at 10^-6 M after 72 hrs by MTS assay; format: functional; conditions: A549, 72 h, read-out: GI; in short: as §2

Work on `COc1cc(C(=C2O[C@@H]([C@H](O)CO)[C@H]3OC(C)(C)O[C@@H]23)c2cc(OC)c(OC)c(OC)c2)cc(OC)c1OC` yielded an Activity [1] of 103%.

For `COc1cc(/C(=C2\O[C@@H]([C@H](O)CO)[C@H]3OC(C)(C)O[C@@H]23)c2ccc3c(c2)OCO3)cc(OC)c1OC`, the Activity [1] was 106%.

Work on `COc1cc(/C(=C2\O[C@@H]([C@H]3COC(C)(C)O3)[C@H]3OC(C)(C)O[C@@H]23)c2cccc(N)c2)cc(OC)c1OC` yielded an Activity [1] of 102%.

Compound `COc1cc(C(=C2O[C@@H]([C@H]3COC(C)(C)O3)[C@H]3OC(C)(C)O[C@@H]23)c2cc(OC)c(OC)c(OC)c2)cc(OC)c1OC` has an Activity [1] of 105%.

With `COc1ccc(C(=C(COC(C)=O)COC(C)=O)c2cc(OC)c(OC)c(OC)c2)cc1O[Si](C)(C)C(C)(C)C` the “tubulin polymerization inhibition call (active/not active)” value (Ovis aries) was “inactive”.

For `COc1ccc(/C(=C2/O[C@@H]([C@H](O)CO)[C@H]3OC(C)(C)O[C@@H]23)c2cc(OC)c(OC)c(OC)c2)cc1O`, the Activity [1] was 79%.

With `COc1cc(/C(=C2/O[C@@H]([C@H](O)CO)[C@H]3OC(C)(C)O[C@@H]23)c2cccc([N+](=O)[O-])c2)cc(OC)c1OC` the inhibition of growth at 1 µM (PC-3 [2]) was 1%, the inhibition of growth at 1 µM (SF-268 [3]) was 17% and the inhibition of growth at 1 µM (SK-OV-3 [4]) was 10%. The inhibition of growth at 1 µM (OVCAR-8 [5]) was 0%, the inhibition of growth at 1 µM (MIA PaCa-2 [6]) was 0% and the inhibition of growth at 1 µM (HL-60 [7]) was 11%. For the same compound, the inhibition of growth at 1 µM [8] was 6%, the inhibition of growth at 1 µM (K562 [9]) was 0% and the inhibition of growth at 10 µM (HCT-116 [10]) was 0%. The inhibition of growth at 10 µM (HT-29 [11]) was 4%, the inhibition of growth at 10 µM (HCT-15 [12]) was 6% and the inhibition of growth at 10 µM (MCF7 [13]) was 14%. The inhibition of growth at 10 µM [14] was 0%, the inhibition of growth at 10 µM (A549 [15]) was 14% and the inhibition of growth at 10 µM (PC-3 [16]) was 23%. The inhibition of growth at 10 µM (SF-268 [17]) was 26%, the inhibition of growth at 10 µM (SK-OV-3 [18]) was 16% and the inhibition of growth at 10 µM (OVCAR-8 [19]) was 0%. For the same compound, the inhibition of growth at 10 µM (MIA PaCa-2 [20]) was 0%, the inhibition of growth at 10 µM (HL-60 [21]) was 10% and the inhibition of growth at 10 µM [22] was 11%. It also gave an inhibition of growth at 10 µM (K562 [23]) of 18%, an inhibition of growth at 1 µM (HCT-116 [24]) of 0% and an inhibition of growth at 1 µM (HT-29 [25]) of 4%. For the same compound, the inhibition of growth at 1 µM (HCT-15 [26]) was 10%, the inhibition of growth at 1 µM (MCF7 [27]) was 4% and the inhibition of growth at 1 µM [28] was 0%. For the same compound, the inhibition of growth at 1 µM (A549 [29]) was 8%.
